Reference: ChEMBL document CHEMBL2163200, “Synthesis, biological evaluation, and structure-activity relationships of novel substituted N-phenyl ureidobenzenesulfonate derivatives blocking cell cycle progression in S-phase and inducing DNA double-strand breaks” (J Med Chem, 2012)
The source made the active and inactive calls. No cut-off for these calls is given here.

How the values were obtained:
HT-29 = test: Cytotoxicity against human HT-29 cells after 48 hrs by SRB assay; format: functional, cell-based; conditions: HT-29, 48 h
How it was run: (§1)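 NCI sulforhodamine B protocol. Cells were grown in high-glucose DMEM with 5% FBS and seeded per well at 4 × 10^3 (HT-29), 3.5 × 10^3 (M21) or 3 × 10^3 (MCF-7), then allowed 24 h to attach. Serial dilutions from 200 μM to 780 nM final were applied in DMSO <0.5% for 48 h. Cells were fixed with cold TCA (10% final) and stained with SRB, with absorbance read at 530–568 nm. Growth inhibition was computed against day-0 plates, giving the 50% inhibitory concentration. At least two experiments in triplicate, CV <10%.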

MCF7 = test: Cytotoxicity against human MCF7 cells after 48 hrs by SRB assay; format: functional, cell-based; conditions: MCF7, 48 h; how it was run: as §1
Jurkat [1] = test: Cell cycle arrest in human Jurkat E6-1 cells assessed as accumulation at G2/M phase at 2.5 uM after 24 hrs by FACS flow cytometry; format: functional
How it was run: (§2)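 Jurkat E6 cells grown in RPMI 1640 with 10% FBS at 37 °C, 5% CO2. Compounds were serially diluted in medium starting 50% above the M21 IC50. 4.0 × 10^5 cells were exposed for 24 h, then washed and spiked with chicken red blood cells as internal standard. Cells were fixed in ice-cold ethanol, stained with 1 μg/mL DAPI on ice for 1 h, and phase distribution was read by flow cytometry. The control was 0.5% DMSO.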

Jurkat [2] = test: Cell cycle arrest in human Jurkat E6-1 cells assessed as accumulation at G0/G1 phase at 2.5 uM after 24 hrs by FACS flow cytometry; format: functional
How it was run: (§3)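 Jurkat E6 cells cultured in RPMI 1640 with 10% FBS at 37 °C, 5% CO2. Compounds serially diluted in medium, starting 50% above the M21 IC50. 4.0 × 10^5 cells were exposed for 24 h. Cells were washed with PBS, chicken red blood cells added as internal standard, and fixed in ice-cold EtOH. After 1 h on ice in PBS with 1 μg/mL DAPI, phase distribution was read by flow cytometry. DMSO-treated cells served as control.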

[3] = Toxicity in fertilized chicken embryo assessed as mortality rate at 30 ug per egg, iv administered on day 11 measured on day 17 by CAM assay; format: organism-based, Gallus gallus; conditions: in vivo, read-out: Activity
How it was run: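 Fertilized chicken eggs grafted on the CAM with HT-1080 cells (3.5 × 105/egg) received a 100 μL intravenous injection under the CAM on day 11. The drug was diluted in Cremophor EL/99% ethanol/PBS (1/1/14 v/v). Groups held 10–12 eggs and were incubated until day 17, when dead embryos and signs of toxicity were counted per group.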

M21 [4] = test: Cytotoxicity against human M21 cells after 48 hrs by SRB assay; format: functional, cell-based; conditions: M21, 48 h; how it was run: as §1
M21 [5] = test: Induction of DNA damage response in human M21 cells assessed as phosphorylation of H2AX into gammaH2AX at IC50 after 24 hrs by DAPI staining-based immunofluorescence assay; format: functional, cell-based
How it was run: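 M21 cells (1 × 10^5) on fibronectin-coated coverslips, grown 24 h, then exposed to agent for 24 h at 37 °C; 0.5% DMSO control. Fixed with 3.7% formaldehyde and permeabilized with 0.1% saponin/3% BSA. Probed with mouse anti-H2AX pS139 antibody for 2 h at room temperature. Nuclei counterstained with DAPI; nuclear γH2AX foci viewed by epifluorescence microscopy.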

Jurkat [6] = test: Cell cycle arrest in human Jurkat E6-1 cells assessed as accumulation at S phase at 2.5 uM after 24 hrs by FACS flow cytometry; format: functional; how it was run: as §2
HT-1080 = test: Antitumor activity against human HT1080 cells xenografted in chicken chorioallantoic membrane assessed as inhibition of tumor growth at 30 ug per egg, iv administered on day 11 measured on day 17 by CAM assay; format: functional
How it was run: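 HT-1080 fibrosarcoma cells (3.5 × 105/egg) were applied onto freshly exposed CAM of fertilized chicken eggs. On day 11, drug from a DMSO stock was diluted in Cremophor EL/99% ethanol/PBS (1/1/14 v/v) and 100 μL was injected into a vein under the CAM. Groups of 10–12 eggs were kept to day 17, embryos were euthanized at 4 °C for ≥4 h, and tumor wet weight was recorded.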

Jurkat [7] = test: Cell cycle arrest in human Jurkat E6-1 cells assessed as accumulation at G2/M phase at 0.60 uM after 24 hrs by FACS flow cytometry; format: functional; how it was run: as §3
Jurkat [8] = test: Cell cycle arrest in human Jurkat E6-1 cells assessed as accumulation at G0/G1 phase at 0.60 uM after 24 hrs by FACS flow cytometry; format: functional; how it was run: as §3
Jurkat [9] = test: Cell cycle arrest in human Jurkat E6-1 cells assessed as accumulation at S phase at 0.60 uM after 24 hrs by FACS flow cytometry; format: functional; how it was run: as §2
Jurkat [10] = test: Cell cycle arrest in human Jurkat E6-1 cells assessed as accumulation at G2/M phase at 43 uM after 24 hrs by FACS flow cytometry; format: functional; how it was run: as §2
Jurkat [11] = test: Cell cycle arrest in human Jurkat E6-1 cells assessed as accumulation at G0/G1 phase at 43 uM after 24 hrs by FACS flow cytometry; format: functional; how it was run: as §3
Jurkat [12] = test: Cell cycle arrest in human Jurkat E6-1 cells assessed as accumulation at S phase at 43 uM after 24 hrs by FACS flow cytometry; format: functional
How it was run: (§4)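 Jurkat E6 T-lymphoblasts in RPMI 1640 with 10% FBS, 37 °C, 5% CO2. […] Chicken red blood cells were added as internal standard. Cells were fixed in ice-cold EtOH and stained with 1 μg/mL DAPI on ice for 1 h before flow cytometry of phase distribution. Vehicle control was 0.5% DMSO.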

Jurkat [13] = test: Cell cycle arrest in human Jurkat E6-1 cells assessed as accumulation at G2/M phase at 30 uM after 24 hrs by FACS flow cytometry; format: functional; how it was run: as §2
Jurkat [14] = test: Cell cycle arrest in human Jurkat E6-1 cells assessed as accumulation at G0/G1 phase at 30 uM after 24 hrs by FACS flow cytometry; format: functional; how it was run: as §3
Jurkat [15] = test: Cell cycle arrest in human Jurkat E6-1 cells assessed as accumulation at S phase at 30 uM after 24 hrs by FACS flow cytometry; format: functional; how it was run: as §4
Jurkat [16] = test: Cell cycle arrest in human Jurkat E6-1 cells assessed as accumulation at S phase at 74 uM after 24 hrs by FACS flow cytometry; format: functional; how it was run: as §4
Jurkat [17] = test: Cell cycle arrest in human Jurkat E6-1 cells assessed as accumulation at G0/G1 phase at 74 uM after 24 hrs by FACS flow cytometry; format: functional; how it was run: as §3
Jurkat [18] = test: Cell cycle arrest in human Jurkat E6-1 cells assessed as accumulation at G2/M phase at 74 uM after 24 hrs by FACS flow cytometry; format: functional; how it was run: as §2
Jurkat [19] = test: Cell cycle arrest in human Jurkat E6-1 cells assessed as accumulation at G2/M phase at 19 uM after 24 hrs by FACS flow cytometry; format: functional; how it was run: as §2
Jurkat [20] = test: Cell cycle arrest in human Jurkat E6-1 cells assessed as accumulation at S phase at 19 uM after 24 hrs by FACS flow cytometry; format: functional; how it was run: as §2
Jurkat [21] = test: Cell cycle arrest in human Jurkat E6-1 cells assessed as accumulation at G0/G1 phase at 19 uM after 24 hrs by FACS flow cytometry; format: functional; how it was run: as §3
Jurkat [22] = test: Cell cycle arrest in human Jurkat E6-1 cells assessed as accumulation at S phase at 59 uM after 24 hrs by FACS flow cytometry; format: functional; how it was run: as §4
Jurkat [23] = test: Cell cycle arrest in human Jurkat E6-1 cells assessed as accumulation at G0/G1 phase at 59 uM after 24 hrs by FACS flow cytometry; format: functional; how it was run: as §3
Jurkat [24] = test: Cell cycle arrest in human Jurkat E6-1 cells assessed as accumulation at G2/M phase at 59 uM after 24 hrs by FACS flow cytometry; format: functional; how it was run: as §2
Jurkat [25] = test: Cell cycle arrest in human Jurkat E6-1 cells assessed as accumulation at G2/M phase at 23 uM after 24 hrs by FACS flow cytometry; format: functional; how it was run: as §2
Jurkat [26] = test: Cell cycle arrest in human Jurkat E6-1 cells assessed as accumulation at S phase at 23 uM after 24 hrs by FACS flow cytometry; format: functional; how it was run: as §2
Jurkat [27] = test: Cell cycle arrest in human Jurkat E6-1 cells assessed as accumulation at G0/G1 phase at 23 uM after 24 hrs by FACS flow cytometry; format: functional; how it was run: as §3

Structure (SMILES): CCNC(=O)Nc1ccc(S(=O)(=O)Oc2ccccc2C)cc1
- IC50 (HT-29): 12 µM
- IC50 (MCF7): 4.5 µM
- Activity (Jurkat [1]): 16%
- Activity (Jurkat [2]): 23%
- mortality at 6 days [3]: 9%
- IC50 (M21 [4]): 3.1 µM
- Activity (M21 [5]): Active
- Activity (Jurkat [6]): 61%
- TGI (HT-1080): 68%

Structure (SMILES): CCCc1ccccc1OS(=O)(=O)c1ccc(NC(=O)NCC)cc1
- IC50 (HT-29): 2.4 µM
- IC50 (MCF7): 1.3 µM
- Activity (Jurkat [7]): 7%
- mortality at 6 days [3]: 10%
- Activity (Jurkat [8]): 12%
- IC50 (M21 [4]): 0.8 µM
- Activity (M21 [5]): Active
- TGI (HT-1080): 65%
- Activity (Jurkat [9]): 81%

Structure (SMILES): CCNC(=O)Nc1cccc(S(=O)(=O)Nc2ccccc2CC)c1
- IC50 (HT-29): 15 µM
- IC50 (MCF7): 48 µM
- Activity (Jurkat [10]): 19%
- Activity (Jurkat [11]): 40%
- IC50 (M21 [4]): > 100 µM
- Activity (Jurkat [12]): 41%

Structure (SMILES): CCCc1ccccc1NS(=O)(=O)c1ccc(NC(=O)NCC)cc1
- IC50 (HT-29): 32 µM
- IC50 (MCF7): 37 µM
- Activity (Jurkat [13]): 46%
- Activity (Jurkat [14]): 19%
- IC50 (M21 [4]): 41 µM
- Activity (Jurkat [15]): 35%

Structure (SMILES): CCNC(=O)Nc1cccc(S(=O)(=O)Nc2ccccc2C)c1
- Activity (Jurkat [16]): 34%
- IC50 (HT-29): 102 µM
- IC50 (MCF7): 108 µM
- Activity (Jurkat [17]): 46%
- IC50 (M21 [4]): 131 µM
- Activity (Jurkat [18]): 20%

Structure (SMILES): CCc1ccccc1OS(=O)(=O)c1cccc(NC(=O)NCCCCl)c1
- Activity (Jurkat [19]): 17%
- IC50 (M21 [4]): 24 µM
- Activity (Jurkat [20]): 38%
- Activity (Jurkat [21]): 45%

Structure (SMILES): CCNC(=O)Nc1ccc(S(=O)(=O)Nc2ccccc2CC)cc1
- Activity (Jurkat [22]): 41%
- IC50 (M21 [4]): 90 µM
- Activity (Jurkat [23]): 21%
- Activity (Jurkat [24]): 38%

Structure (SMILES): Cc1ccc(OS(=O)(=O)c2ccc(NC(=O)NCCCl)cc2)cc1
- IC50 (HT-29): 30 µM
- IC50 (MCF7): 33 µM
- Activity (Jurkat [19]): 11%
- IC50 (M21 [4]): 21 µM
- Activity (Jurkat [20]): 57%
- Activity (Jurkat [21]): 32%

Structure (SMILES): CCCc1ccccc1NS(=O)(=O)c1cccc(NC(=O)NCC)c1
- IC50 (HT-29): 41 µM
- IC50 (MCF7): 40 µM
- IC50 (M21 [4]): 60 µM
- Activity (Jurkat [25]): 18%
- Activity (Jurkat [26]): 43%
- Activity (Jurkat [27]): 39%
